Entries after “also recorded” stand apart in the source; their conditions may differ.
How the values were obtained:
[1] = biological target: T1, AbBioC (Acinetobacter baumannii, UniProt A0A1E3M3A7); test: Isothermal titration calorimetry of ligand binding to AbBioC; set-up: species or system A. baumannii; conditions: for binding stoichiometry (N): ITC, single binding site model, mean ± SD (n = 3)
T1 sequence (A0A1E3M3A7 1-249): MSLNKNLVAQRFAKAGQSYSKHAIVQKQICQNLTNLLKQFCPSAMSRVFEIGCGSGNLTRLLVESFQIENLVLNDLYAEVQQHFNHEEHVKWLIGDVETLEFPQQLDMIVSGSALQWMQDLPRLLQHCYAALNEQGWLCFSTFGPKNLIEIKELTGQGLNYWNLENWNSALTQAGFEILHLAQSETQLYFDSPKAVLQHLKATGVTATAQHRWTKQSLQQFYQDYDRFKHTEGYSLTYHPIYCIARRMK
Procedure, shortened: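 His6-SUMO-tagged AbBioC, Ni-NTA purified. ITC at 25°C in 20 mM tris (pH 8.0), 300 mM NaCl. AbBioC (20 μM) in cell, titrated with SAM or test compound (200 μM) in 20 injections: 0.4 μl first, then 2.0 μl every 120 s. Data fitted to single-site model; N and Kd given as mean ± SD of three replicates.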

[2] = biological target: T2, AbBioC methyltransferase (Acinetobacter baumannii, UniProt A0A1E3M3A7); type: biochemical, A. baumannii
T2 sequence (A0A1E3M3A7 1-249): T1 sequence (A0A1E3M3A7 1-249)

[3] = system: bioC-expressing bacterium; test: Effect of free SIN on viability of bioC-expressing bacterium; type: cell-based; conditions: free (not nanoparticle-loaded) SIN
[4] = system: BcBioC; conditions: in vitro; cited from earlier work
[5] = system: A. baumannii; test: Colistin E-test; type: cell-based
[6] = system: K. pneumoniae; test: Colistin E-test; type: cell-based; conditions: ATCC 43816 upon MCR-1 expression
[7] = system: mcr-1–expressing A. baumannii; test: Bacterial lysis assay, mcr-1-expressing A. baumannii; type: cell-based
Procedure, shortened: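 mcr-1–bearing A. baumannii and its ΔbioC mutant washed three times in biotin-free PBS, then seeded at 2 × 10^8 CFU/ml into 2 ml PBS with or without colistin (8 μg/ml). PBS-only groups served as untreated controls. Positive control arms used a reference inhibitor (4 μg/ml) alone, colistin (8 μg/ml) alone, or both together.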

[8] = system: mcr-1–harboring K. pneumoniae; test: Bacterial lysis assay, mcr-1-harboring K. pneumoniae; type: cell-based; conditions: colistin 8 μg/ml; MCR-1-expressing K. pneumoniae ΔbioC (FYJ6186)

Compound | Kd [1] [nM] | binding stoichiometry (N) [1] | binding affinity of SIN compared with SAM (fold, Kd) ([1]; ITC Kd of SIN versus the physiological ligand SAM) | Ki [2] [nM] | effect on the ability of AbBioC to initiate biotin synthesis ([2]; DTB/biotin bioassay, in vitro reconstituted system) | ability of free SIN to diminish bacterial viability [3] | inactivation of BcBioC enzyme [4] | colistin MIC (E-test) ([5]; AB18PR065 + mcr-4.3, 0.2% glu M9) [µg/mL] | colistin MIC (E-test) ([5]; ATCC 17978 + plasmid-borne mcr-1, LB) [µg/mL] | colistin MIC (E-test) ([5]; ATCC 17978 without mcr-1, LB) [µg/mL] | colistin MIC (E-test) [6] [µg/mL] | bacterial lysis / viability ([7]; colistin 8 μg/ml alone, FYJ6179 in PBS, 20 hours) | bacterial killing by colistin of the ΔbioC mutant ([7]; colistin 8 μg/ml, mcr-1–expressing A. baumannii ΔbioC (FYJ6181)) | bacterial killing by colistin of the ΔbioC mutant [8]
C[S+](CC[C@H](N)C(=O)[O-])C[C@H]1O[C@@H](n2cnc3c(N)ncnc32)[C@H](O)[C@@H]1O (stereo partly drawn) [SAM, S-adenosyl-L-methionine] | 2570 ± 750 | 0.95 ± 0.13 |  |  |  |  |  |  |  |  |  |  |  | 
Nc1ncnc2c1ncn2[C@@H]1O[C@H](C[C@@H](N)CC[C@H](N)C(=O)O)[C@@H](O)[C@H]1O [SIN, sinefungin] | 808 ± 135 | 1.180 ± 0.008 | around threefold | ~370 | efficiently interferes; also recorded: effectively kills AbBioC | inability | efficiently inactivate |  |  |  |  |  |  | 
colistin |  |  |  |  |  |  |  | 8.0 | 4.0 | 0.5 | 32 | neither MAC13772 inhibitor (4 μg/ml) nor colistin (8 μg/ml) lysed bacterial cells | resensitize; also recorded: vulnerability | fails to render the K. pneumoniae ΔbioC mutant insusceptible

Source: paper PMC11661456 (Science Advances, 2024)
